Source: article PMC11044220 (ACS Omega, 2024)

Tests used:
[1] = test system: HepG2 cells; experiment: Cell cycle analysis by flow cytometry; type: cell-based, human; conditions: for percentage of cells at the G1 phase: IC50 concentration (4.23 μM), control 50.7%
Method in brief: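 HepG2 cells were treated for 48 h with 4.23 μM test compound, alongside untreated controls. DNA content was analysed by FACS to give the percentage of cells in G1, S and G2/M. The pre-G1 fraction was scored as the apoptotic (DNA-fragmented) population. Fold changes were expressed relative to the untreated control.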

[2] = biological target: EGFR-TK (Homo sapiens, UniProt P00533); experiment: EGFR-TK enzyme assay; type: biochemical
[3] = test system: HepG2 cells; experiment: Annexin V-FITC/PI dual staining apoptosis assay; type: cell-based, human
[4] = test system: HepG2 cells; experiment: Mitochondrial membrane potential; type: cell-based, human; conditions: HepG2, 48 h, 4.23 μM (IC50 concentration)
Method in brief: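 Whole HepG2 cells were incubated with 4.23 μM test compound for 48 h, then labelled with a green fluorescent mitochondrial dye. The percentage of cells with depolarised mitochondrial membranes was measured and expressed as fold relative to untreated HepG2 cells.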

[5] = test system: p53; experiment: qRT-PCR for apoptotic markers: p53; type: cell-based
[6] = test system: Bax; experiment: qRT-PCR for apoptotic markers: Bax; type: cell-based
[7] = test system: Bcl2; experiment: qRT-PCR for apoptotic markers: Bcl2; type: cell-based
[8] = test system: HepG2 liver cancer cell line; conditions: read-out: IC50 (μM) HepG2, MTT assay, mean of three independent replicates ± SE

EGFR-TK, sequence (P00533 25-1210): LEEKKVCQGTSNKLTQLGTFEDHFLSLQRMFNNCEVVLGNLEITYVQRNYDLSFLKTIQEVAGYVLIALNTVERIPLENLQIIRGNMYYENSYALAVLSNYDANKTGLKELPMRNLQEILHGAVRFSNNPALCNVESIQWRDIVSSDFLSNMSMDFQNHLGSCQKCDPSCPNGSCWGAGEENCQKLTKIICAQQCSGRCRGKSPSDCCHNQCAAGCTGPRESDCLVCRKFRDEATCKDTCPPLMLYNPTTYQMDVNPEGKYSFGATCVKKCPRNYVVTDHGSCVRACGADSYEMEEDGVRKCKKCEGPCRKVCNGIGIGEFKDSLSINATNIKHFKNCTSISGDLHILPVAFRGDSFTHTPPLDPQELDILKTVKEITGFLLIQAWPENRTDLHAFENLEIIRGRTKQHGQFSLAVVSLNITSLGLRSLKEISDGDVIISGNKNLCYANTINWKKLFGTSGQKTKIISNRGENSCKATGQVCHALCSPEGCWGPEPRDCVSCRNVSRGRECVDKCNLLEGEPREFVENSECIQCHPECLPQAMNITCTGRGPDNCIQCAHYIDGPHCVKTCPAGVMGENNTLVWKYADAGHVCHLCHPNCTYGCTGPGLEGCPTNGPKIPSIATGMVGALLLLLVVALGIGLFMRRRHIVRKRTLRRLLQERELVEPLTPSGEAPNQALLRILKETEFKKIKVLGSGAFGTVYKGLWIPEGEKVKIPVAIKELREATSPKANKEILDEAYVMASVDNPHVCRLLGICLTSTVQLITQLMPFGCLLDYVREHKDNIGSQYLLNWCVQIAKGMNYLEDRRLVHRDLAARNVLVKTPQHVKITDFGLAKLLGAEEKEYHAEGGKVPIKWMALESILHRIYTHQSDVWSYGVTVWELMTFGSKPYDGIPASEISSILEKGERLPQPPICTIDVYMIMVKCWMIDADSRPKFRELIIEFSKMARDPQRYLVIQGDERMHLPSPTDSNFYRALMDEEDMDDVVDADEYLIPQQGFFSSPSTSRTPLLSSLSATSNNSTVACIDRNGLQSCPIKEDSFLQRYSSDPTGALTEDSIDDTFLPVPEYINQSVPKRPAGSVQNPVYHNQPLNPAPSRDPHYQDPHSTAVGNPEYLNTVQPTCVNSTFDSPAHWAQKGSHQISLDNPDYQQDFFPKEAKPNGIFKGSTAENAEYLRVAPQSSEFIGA

| IC50 [2] [µM] | IC50 [8] [µM] | SMILES | percentage of cells at the G1 phase ([1]; HepG2, 48 h) [%] | cells at the pre-G1 phase ([1]; HepG2, 48 h, IC50 concentration, control 2.5%) [%] | cell cycle arrest at the G1 phase, fold compared to untreated HepG2 control ([1]; HepG2, IC50 concentration) [fold] | total apoptotic cells (early and late apoptosis and necrosis) ([3]; HepG2, 48 h, IC50 concentration (4.23 μM), control 2.5%) [%] | ratio of both early and late apoptosis ([3]; HepG2, IC50 concentration, control 0.7%) [%] | decrease of MMP level, fold compared with untreated control HepG2 [4] [fold] | p53 level, fold change compared with no treatment control [5] [fold] | Bax level, fold change compared with no treatment control [6] [fold] | Bcl2 level, fold change [7] [fold] |
| --- | --- | --- | --- | --- | --- | --- | --- | --- | --- | --- | --- |
|  |  | O=C(NN=C(c1ccccc1)c1ccccc1)/C(=C/c1ccc(F)cc1)NC(=O)c1ccccc1 [compound 5, (Z)-N-(3-(2-(Diphenylmethylene)hydrazinyl)-1-(4-fluorophenyl)-3-oxoprop-1-en-2-yl)benzamide] | 64.2 |  |  |  |  |  |  |  |  |
| 0.13 |  | O=C1/C(=C/c2ccc(F)cc2)N=C(c2ccccc2)N1c1ccc(S(=O)(=O)Nc2ncccn2)cc1 [compound 6, (Z)-4-(4-(4-Fluorobenzylidene)-5-oxo-2-phenyl-4,5-dihydro-1H-imidazol-1-yl)-N-(pyrimidin-2-yl)benzenesulfonamide] | 64.2 | 55.5 | 1.28 | 55.5 | 44.8 | 2.84 | 4.7 | 3.7 | 0.38 |
|  | 5.89 ± 0.19 | O=C1NN(c2ccccc2)C(c2ccccc2)=N/C1=C\c1ccc(F)cc1 [compound 7, (Z)-5-(4-Fluorobenzylidene)-2,3-diphenyl-1,2-dihydro-1,2,4-triazin-6(5H)-one] |  |  |  |  |  |  |  |  |  |
